# In paper PMC9973464 (Haematologica, 2022):
# Values joined by “and” are separate entries in the source; they are usually repeats but may differ in a detail not shown here. Equal values may be shown once.
# Assays:
# R/R AML patients = conditions: cited from earlier work
# patients with R/R AML [1] = assay: Phase Ib dose-escalation trial of oral mivavotinib: safety, DLT, MTD/RP2D; assay type: in vivo, human
# patients with R/R AML [2] = assay: Phase Ib trial: response and antileukemic activity; assay type: in vivo, human
# In short: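 Multicenter, open-label phase Ib dose escalation (3+3) of oral single agent given QD or BID in 28-day cycles until progression or unacceptable toxicity. Started at 60 mg QD with 20 mg increments. Response was judged by Revised IWG AML criteria, with modifications.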
# [3] = Phase Ib trial: plasma pharmacokinetics; assay type: in vivo, human
# FLT3 = biological target: T1, FLT3 (Homo sapiens, UniProt P36888); assay: Plasma inhibitory activity; assay type: cell-based
# T1 sequence (P36888 610-943 limits assumed): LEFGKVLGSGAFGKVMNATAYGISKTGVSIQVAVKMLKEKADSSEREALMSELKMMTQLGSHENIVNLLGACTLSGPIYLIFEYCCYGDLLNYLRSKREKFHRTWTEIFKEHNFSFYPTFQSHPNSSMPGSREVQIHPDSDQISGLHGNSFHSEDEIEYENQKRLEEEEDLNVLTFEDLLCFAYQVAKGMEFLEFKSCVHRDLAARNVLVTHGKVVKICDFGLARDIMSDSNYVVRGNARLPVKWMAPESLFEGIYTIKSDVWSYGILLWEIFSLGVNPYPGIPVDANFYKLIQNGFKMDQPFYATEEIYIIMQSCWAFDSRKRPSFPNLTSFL
# In short: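 Steady-state trough plasma was drawn before dosing on Cycle 1 day 15. An FLT3-ITD-expressing AML cell line was incubated in this plasma. FLT3 phosphorylation was quantified against baseline plasma and reported as % of baseline. Drug level in the same sample was measured by mass spectrometry. Reference curve: normal donor plasma spiked with test compound, Molm-14 cells 1 h, immunoblot for pFLT3.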
# human platelets = assay: In vitro platelet aggregation assay in platelet rich plasma; assay type: cell-based
# rats = assay: Pre-clinical toxicology study, daily oral gavage, rats; assay type: in vivo; conditions: daily oral gavage for 14 days to 3 months
# dogs = assay: Pre-clinical toxicology study, daily oral gavage, dogs; assay type: in vivo; conditions: daily oral gavage for 14 days to 3 months
# FLT3 isoforms = conditions: evaluation of additional kinases; cited from earlier work
# lymphoma patients = conditions: target SYK; cited from earlier work
structure (smiles),measurement,setting,value
CCc1nc(C(N)=O)c(Nc2ccc(N3CCC(N4CCN(C)CC4)CC3)c(OC)c2)nc1NC1CCOCC1 [gilteritinib],median time to achieve best response,R/R AML patients,48 days
Cn1cc(-c2nc(N[C@@H]3CCCC[C@@H]3N)c(F)c3c2C(=O)NC3)cn1 [mivavotinib],DLT,"patients with R/R AML [1]; 60 mg BID, 8 patients",No episodes of DLT were observed
same,drug-related SAE gastric hemorrhage,"patients with R/R AML [1]; 3 patients, who received 80 mg BID",7%
same,"maximum tolerated dose (MTD), BID dosing regimen",patients with R/R AML [1]; BID dosing regimen,60 mg BID
same,recommended phase II dose (RP2D),patients with R/R AML [1]; QD dosing regimen,140 mg QD
same,"maximum tolerated dose (MTD), QD dosing regimen","patients with R/R AML [1]; QD dosing up to 160 mg QD, per protocol",not reached
same,on-study deaths,patients with R/R AML [1]; after informed consent and ≤28 days after last dose,26
same,patients with ≥1 TEAE assessed by the investigator as related to mivavotinib,patients with R/R AML [1]; all 43 patients,84%
same,intracranial bleeding considered grade ≥3,patients with R/R AML [1]; all doses,4 patients
same,patients with GI tract bleeding considered grade ≥3,patients with R/R AML [1]; all doses,7 patients
same,patients with GI-related or central nervous system-related bleeding event leading to study discontinuation,patients with R/R AML [1]; all doses,9 patients
same,patients with bleeding involving the GI tract,patients with R/R AML [1]; all doses,Thirteen
same,patients with intracranial bleeding,patients with R/R AML [1]; all doses,Seven
same,patients who discontinued mivavotinib due to a TEAE,patients with R/R AML [1]; all patients,67%
same,patients with drug-related SAE,patients with R/R AML [1]; all patients,28%
same,bleeding events leading to discontinuation considered related to mivavotinib,patients with R/R AML [1]; of 9 patients,5
same,fatal grade ≥3 bleeding events,patients with R/R AML [1]; of eleven patients with grade ≥3 bleeding events,2
same,median day of occurrence of all bleeding events,patients with R/R AML [1]; range -1 to 262,22 days
same,"reduction in marrow blast percentage, range",patients with R/R AML [2]; 13 patients with FLT3 mutations,22.5-98.6%
same,patients with PD,patients with R/R AML [2]; 33 response-evaluable patients,5
same,patients with clinical benefit despite PD,patients with R/R AML [2]; 33 response-evaluable patients,4
same,patients with stable disease,patients with R/R AML [2]; 33 response-evaluable patients,19
same,complete responses (4 with incomplete count recovery),patients with R/R AML [2]; 43 patients enrolled,5
same,patients with a ≥50% reduction in peripheral blast count from baseline,patients with R/R AML [2]; BID dosing,9 of 12
same,patients with a ≥50% reduction in peripheral blast count from baseline,patients with R/R AML [2]; QD dosing,12 of 21
same,patients with a ≥50% reduction in peripheral blast count from baseline,patients with R/R AML [2]; across all dose levels,21 of 33
same,objective responses with incomplete count recovery (CRi),"patients with R/R AML [2]; of 19 patients with FLT3 mutations treated at 120, 140, or 160 mg QD or BID",3
same,dose proportionality of plasma exposure,"[3]; dose ranges studied, 60-160 mg QD or 60-80 mg BID",generally dose proportional
same,Cmax,"[3]; human, plasma, oral, 140 mg",574 ng/mL and 1.07 µM
same,Tmax,"[3]; human, plasma, po",1 to 3 h
same,"in vivo FLT3 inhibition by PIA, comparison of dose levels","FLT3; 80 mg BID, trough plasma",most effective FLT3 inhibition
same,consistent or sustained 90% FLT3 inhibition,FLT3; 140 mg QD or 60 mg BID,"neither selected RP2D, 140 mg QD or 60 mg BID, achieved a consistent or sustained 90% FLT3 inhibition"
same,FLT3 inhibition,"FLT3; 140 mg QD, by Cycle 1 day 15, initial evidence",at least 90%
same,effect on platelet aggregation caused by adenosine diphosphate,human platelets,prevented aggregation
same,effect on platelet aggregation caused by collagen,human platelets; 1.07 µM mivavotinib,prevented aggregation
same,inhibition of platelet aggregation,human platelets; 0.107 mM mivavotinib,not observed
same,effect on platelet aggregation caused by collagen,"human platelets; 10.7 mM mivavotinib, collagen (2 mg/mL)",prevented aggregation
same,dose at which GI mucosal hemorrhage was present,rats,≥ 30 mg/kg
same,dose at which GI mucosal hemorrhage was dose limiting,dogs,≥ 10 mg/kg
same,dose at which GI mucosal hemorrhage was present,dogs,≥ 3 mg/kg
same,activity against FLT3 isoforms,FLT3 isoforms,1.6 to 7.6 ng/mL
same,dose identified for expansion,lymphoma patients,100 mg QD
